Laboratory results taken from ChEMBL document CHEMBL3769384, “Discovery of Tetrahydropyrazolopyridine as Sphingosine 1-Phosphate Receptor 3 (S1P3)-Sparing S1P1 Agonists Active at Low Oral Doses” (J Med Chem, 2016).

Experiments:
Cytochrome P450 3A4 [1] = target: T1, Cytochrome P450 3A4 (Homo sapiens, UniProt P08684); test: Inhibition of human CYP3A4 by VR metabolism assay; type: ADME
[2] = target: Sphingosine 1-phosphate receptor 2 (Homo sapiens, UniProt O95136); test: Agonist activity at human S1P2 receptor expressed in Saccharomyces cerevisiae after 24 hrs by reporter gene assay
How it was run: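 S. cerevisiae with integrated S1P2 under the GPD promoter, seeded at 0.02 OD600 in histidine-free minimal medium with 5 mM 3-aminotriazole and 100 µM fluorescein-di-(β-D-glucopyranoside). Agonist-driven growth was read as fluorescein fluorescence (ex 485/em 535 nm) after 24 h at 30°C.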

[3] = target: Sphingosine 1-phosphate receptor 5 (Homo sapiens, UniProt Q9H228); test: Agonist activity at human S1P5 receptor expressed in CHO-K1 cells by aequorin calcium accumulation assay; type: functional, cell-based
How it was run: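 CHO-K1 aequorin lines revived in DMEM F12 with 10% charcoal-stripped FBS, recovered 30 min at 37°C, then loaded 18-24 h at room temperature in the dark with 5 µM coelenterazine at 2.5x10^6 cells/mL. Cells were added at 1x10^5/well to compound, and flash luminescence was recorded immediately.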

Cytochrome P450 3A4 [4] = target: T1, Cytochrome P450 3A4; test: Inhibition of human CYP3A4 by VG metabolism assay; type: ADME
[5] = Oral bioavailability in rat; type: ADME, organism-based; conditions: in vivo
[6] = target: T2, Sphingosine 1-phosphate receptor 1 (Homo sapiens, UniProt P21453); test: Agonist activity at human S1P1 receptor expressed in CHO-K1 EDG1 cells by beta-arrestin recruitment assay; type: cell-based
How it was run: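 CHO-K1 cells stably expressing beta-arrestin 2 and S1P1 fused to complementing beta-galactosidase fragments; grown to 80% confluency, harvested enzyme-free, resuspended in HEPES/BSA assay buffer pH 7.4. Cells at 1x10^4/well added to compound in DMSO, 90 min at 37°C/5% CO2, then 15 min at room temperature; chemiluminescent detection mix 60 min at room temperature, luminescence read.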

Cytochrome P450 3A4 [7] = target: T1, Cytochrome P450 3A4; test: Inhibition of human CYP3A4 coexpressed in Escherichia coli with human NADPH reductase using midazolam as substrate at 0.1 to 100 uM by fluorescence assay; type: ADME; conditions: TDE = time-dependent effect
[8] = Lipophilicity, log D of the compound at pH 2 by chromatography; type: physicochemical; conditions: buffer
[9] = Fraction unbound in CD1 mouse blood after 4 hrs by LC-MS/MS analysis; type: ADME, tissue-based
How it was run: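 Fresh blood (CD rat, CD1 mouse, Beagle dog, single human donor) spiked at 1000 ng/mL and dialysed against PBS by rapid equilibrium dialysis for 4 h at 37°C. Matrix-matched LC-MS/MS; unbound fraction taken from the buffer/blood peak area ratio.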

[10] = Intrinsic clearance in beagle dog hepatocytes at 0.5 uM after 2 hrs by LC-MS/MS analysis; type: ADME, cell-based, Canis lupus familiaris, Hepatocyte
How it was run: (§1)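 Compound at 0.5 µM incubated with pooled cryopreserved hepatocytes (0.7 million cells/mL) in Williams Medium E at 37°C under CO2/O2. Supernatants analysed by LC-MS/MS. CLi was derived from a first-order rate constant, scaled with 1.2x10^8 cells/g liver (human, rat, mouse) or 2.4x10^8 cells/g liver (dog).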

Cytochrome P450 1A2 = target: T3, Cytochrome P450 1A2 (Homo sapiens, UniProt P05177); test: Inhibition of CYP1A2 (unknown origin) coexpressed in Escherichia coli with human NADPH reductase using ethoxyresorufin as substrate after 10 mins by fluorescence assay; type: ADME
T3 sequence (P05177 whole entry): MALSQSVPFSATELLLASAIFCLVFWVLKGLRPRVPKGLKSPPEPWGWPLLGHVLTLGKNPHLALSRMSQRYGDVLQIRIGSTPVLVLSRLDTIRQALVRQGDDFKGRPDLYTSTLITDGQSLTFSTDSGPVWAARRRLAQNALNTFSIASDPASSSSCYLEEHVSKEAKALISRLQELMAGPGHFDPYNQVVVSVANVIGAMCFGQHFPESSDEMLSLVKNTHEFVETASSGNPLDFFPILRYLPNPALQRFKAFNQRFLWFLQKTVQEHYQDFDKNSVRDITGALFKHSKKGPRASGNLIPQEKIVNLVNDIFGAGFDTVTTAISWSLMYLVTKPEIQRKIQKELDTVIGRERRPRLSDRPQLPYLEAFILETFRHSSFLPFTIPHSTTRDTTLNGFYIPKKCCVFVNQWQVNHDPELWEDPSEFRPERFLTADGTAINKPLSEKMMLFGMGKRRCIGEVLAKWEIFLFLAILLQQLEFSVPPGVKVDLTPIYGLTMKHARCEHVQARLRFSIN
How it was run: (§2)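 Recombinant CYP co-expressed in E. coli with human NADPH reductase, incubated with an isoform-specific pro-fluorescent substrate and compound (nine concentrations, 0.1-100 µM) plus a 0.2 mM NADPH regenerating system for 10 min at 37°C. Fluorescent metabolite formation was monitored.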

[11] = Lipophilicity, log D of the compound at pH 7.4 by chromatography; type: physicochemical; conditions: buffer
Salmonella typhimurium = test: Mutagenicity in Salmonella typhimurium by Ames test; type: toxicity, organism-based; conditions: salmonella enterica subsp. enterica serovar typhimurium
[12] = Lipophilicity, log D of the compound at pH 10.5 by chromatography; type: physicochemical; conditions: buffer
Cytochrome P450 3A4 [13] = target: T1, Cytochrome P450 3A4; test: Inhibition of human CYP3A4 coexpressed in Escherichia coli with human NADPH reductase using atorvastatin as substrate at 0.1 to 100 uM by fluorescence assay; type: ADME; conditions: TDE = time-dependent effect
[14] = Passive permeability from apical to basolateral side in MDCK2-MDR1 cells after 90 mins by LC-MS/MS analysis; type: ADME, cell-based, Canis lupus familiaris, MDCK-II; conditions: dog, MDCK-MDR1; read-out: permeability
How it was run: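 MDCKII-MDR1 monolayers used 3-4 days after seeding on inserts. Apical FaSSIF at pH 5.5 or 7.4; basolateral DMEM pH 7.4 with 1% HSA. Both sides contained 2 µM GF120918 and were preincubated 30 min. A→B transport measured in triplicate after 90 min at 37°C with shaking.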

Rattus norvegicus = test: Lymphopenia activity in oral dosed Lewis rat
Cytochrome P450 3A4 [15] = target: T1, Cytochrome P450 3A4; test: Inhibition of human CYP3A4 coexpressed in Escherichia coli with human NADPH reductase using nifedipine as substrate at 0.1 to 100 uM by fluorescence assay; type: ADME; conditions: TDE = time-dependent effect
Cytochrome P450 2D6 = Cytochrome P450 2D6 (Homo sapiens, UniProt P10635); test: Inhibition of CYP2D6 (unknown origin) coexpressed in Escherichia coli with human NADPH reductase using 4-methylaminomethyl-7-methoyxycoumarin as substrate after 10 mins by fluorescence assay; type: ADME; how it was run: as §2
[16] = target: T2, Sphingosine 1-phosphate receptor 1; test: Agonist activity at human S1P1 receptor expressed in RH7777 cells by [35S]GTP-gammaS accumulation assay; type: cell-based
How it was run: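 RH7777 S1P1 membranes (1.5 µg/well) precoupled 30 min on ice to WGA SPA beads in 20 mM HEPES, 10 mM MgCl2, 100 mM NaCl, pH 7.4, with 10 µM GDP and 90 µg/mL saponin (final). 0.5 nM [35S]GTPγS final added to compound; plates read immediately by scintillation proximity.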

Cytochrome P450 2C19 = Cytochrome P450 2C19 (Homo sapiens, UniProt P33261); test: Inhibition of CYP2C19 (unknown origin) coexpressed in Escherichia coli with human NADPH reductase using 3-butyryl-7-methoxycoumarin as substrate after 10 mins by fluorescence assay; type: ADME; how it was run: as §2
Hepatocyte [17] = test: Intrinsic clearance in CD1 mouse hepatocytes at 0.5 uM after 2 hrs by LC-MS/MS analysis; type: ADME, cell-based; how it was run: as §1
Hepatocyte [18] = test: Intrinsic clearance in Sprague-Dawley rat hepatocytes at 0.5 uM after 2 hrs by LC-MS/MS analysis; type: ADME, cell-based; how it was run: as §1

T1 sequence (P08684 whole entry): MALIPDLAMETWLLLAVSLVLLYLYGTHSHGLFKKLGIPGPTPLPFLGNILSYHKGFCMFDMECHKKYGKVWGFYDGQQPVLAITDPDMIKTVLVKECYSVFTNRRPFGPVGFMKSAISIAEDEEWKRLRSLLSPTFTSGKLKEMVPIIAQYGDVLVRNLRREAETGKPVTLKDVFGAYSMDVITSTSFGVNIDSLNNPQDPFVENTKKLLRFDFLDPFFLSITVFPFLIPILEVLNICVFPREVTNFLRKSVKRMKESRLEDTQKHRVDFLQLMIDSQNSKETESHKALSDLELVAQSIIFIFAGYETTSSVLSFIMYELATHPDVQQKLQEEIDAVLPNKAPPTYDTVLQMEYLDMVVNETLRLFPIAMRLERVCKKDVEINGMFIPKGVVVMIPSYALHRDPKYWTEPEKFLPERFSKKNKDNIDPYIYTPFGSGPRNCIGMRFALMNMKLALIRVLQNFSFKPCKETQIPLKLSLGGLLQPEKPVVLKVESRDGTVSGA
T2 sequence (P21453 whole entry, the tested form may be a part): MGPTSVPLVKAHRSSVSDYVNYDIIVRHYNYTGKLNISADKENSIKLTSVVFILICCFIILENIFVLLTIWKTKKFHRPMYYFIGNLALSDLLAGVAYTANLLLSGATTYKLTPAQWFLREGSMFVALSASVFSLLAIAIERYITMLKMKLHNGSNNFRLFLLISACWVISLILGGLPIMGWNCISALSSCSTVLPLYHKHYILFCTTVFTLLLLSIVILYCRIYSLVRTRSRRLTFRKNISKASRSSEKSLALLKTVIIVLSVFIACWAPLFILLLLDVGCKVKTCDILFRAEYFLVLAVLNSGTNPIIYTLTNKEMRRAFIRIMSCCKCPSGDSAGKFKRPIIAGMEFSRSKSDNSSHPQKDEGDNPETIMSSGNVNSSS
Sphingosine 1-phosphate receptor 2, sequence (O95136 whole entry): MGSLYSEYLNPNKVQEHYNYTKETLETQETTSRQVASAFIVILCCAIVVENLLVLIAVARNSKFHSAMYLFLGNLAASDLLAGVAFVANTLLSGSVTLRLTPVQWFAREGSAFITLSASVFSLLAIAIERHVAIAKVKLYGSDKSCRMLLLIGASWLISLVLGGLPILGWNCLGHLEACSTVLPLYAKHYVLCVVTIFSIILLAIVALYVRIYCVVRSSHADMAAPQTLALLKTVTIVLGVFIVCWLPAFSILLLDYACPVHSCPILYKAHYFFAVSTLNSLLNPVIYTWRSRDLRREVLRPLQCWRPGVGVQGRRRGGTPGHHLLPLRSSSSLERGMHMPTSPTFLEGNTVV
Sphingosine 1-phosphate receptor 5, sequence (Q9H228 whole entry): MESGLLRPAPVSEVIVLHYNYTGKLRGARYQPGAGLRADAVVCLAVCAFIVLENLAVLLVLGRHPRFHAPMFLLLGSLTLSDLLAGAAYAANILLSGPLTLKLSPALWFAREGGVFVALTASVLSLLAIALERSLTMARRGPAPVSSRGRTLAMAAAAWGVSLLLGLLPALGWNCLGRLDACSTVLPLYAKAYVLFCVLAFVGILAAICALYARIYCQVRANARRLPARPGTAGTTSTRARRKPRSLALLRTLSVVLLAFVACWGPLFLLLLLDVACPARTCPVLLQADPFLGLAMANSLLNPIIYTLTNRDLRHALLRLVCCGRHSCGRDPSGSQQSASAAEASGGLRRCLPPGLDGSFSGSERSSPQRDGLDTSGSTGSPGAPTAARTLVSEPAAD
Cytochrome P450 2C19, sequence (P33261 whole entry): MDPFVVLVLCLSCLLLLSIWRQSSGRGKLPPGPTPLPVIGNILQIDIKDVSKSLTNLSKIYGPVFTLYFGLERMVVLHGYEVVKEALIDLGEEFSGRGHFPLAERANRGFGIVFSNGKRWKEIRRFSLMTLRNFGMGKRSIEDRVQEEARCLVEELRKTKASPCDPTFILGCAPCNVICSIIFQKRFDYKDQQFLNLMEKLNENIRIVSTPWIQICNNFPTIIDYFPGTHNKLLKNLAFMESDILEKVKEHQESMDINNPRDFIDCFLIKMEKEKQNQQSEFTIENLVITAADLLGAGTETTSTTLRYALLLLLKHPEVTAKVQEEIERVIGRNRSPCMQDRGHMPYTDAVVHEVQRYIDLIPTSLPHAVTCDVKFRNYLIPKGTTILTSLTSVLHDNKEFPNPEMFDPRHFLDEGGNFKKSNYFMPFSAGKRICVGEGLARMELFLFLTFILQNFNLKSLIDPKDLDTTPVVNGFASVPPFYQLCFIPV
Cytochrome P450 2D6, sequence (P10635 whole entry): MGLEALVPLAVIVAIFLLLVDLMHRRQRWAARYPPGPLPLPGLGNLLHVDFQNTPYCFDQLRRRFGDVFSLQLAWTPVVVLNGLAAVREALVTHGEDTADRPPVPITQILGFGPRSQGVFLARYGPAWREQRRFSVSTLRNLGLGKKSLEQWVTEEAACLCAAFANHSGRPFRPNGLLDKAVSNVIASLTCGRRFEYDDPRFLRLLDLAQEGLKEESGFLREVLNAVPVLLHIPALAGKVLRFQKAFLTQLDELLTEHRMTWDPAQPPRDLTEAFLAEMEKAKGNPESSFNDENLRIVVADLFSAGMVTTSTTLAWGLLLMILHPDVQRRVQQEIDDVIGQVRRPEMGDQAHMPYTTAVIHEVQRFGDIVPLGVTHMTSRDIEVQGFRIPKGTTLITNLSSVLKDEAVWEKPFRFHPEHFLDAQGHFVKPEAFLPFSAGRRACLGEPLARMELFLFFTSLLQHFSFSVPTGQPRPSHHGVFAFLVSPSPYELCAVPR

In the case of `Cc1c2c(nn1-c1nnc(-c3ccc(OC(C)C)c(Cl)c3)s1)CCN(CCC(=O)O)C2`, the IC50 (Cytochrome P450 3A4 [1]) is reported as > 50000 nM, the EC50 [2] is reported as > 31600 nM and the EC50 [3] is reported as 16.6 nM. For the same molecule, the IC50 (Cytochrome P450 3A4 [4]) was > 50000 nM, the bioavailability [5] was 52% and the EC50 [6] was 1.58 nM. The “inhibition (INH)” value (Cytochrome P450 3A4 [7]) was “tde”, the chromatographic logD [8] was 1.03 and the fraction unbound at 4 h [9] was 0.011. For the same molecule, the CLH [10] was 6 mL/min/g, the IC50 (Cytochrome P450 1A2) was > 50000 nM and the chromatographic logD [11] was 3.73. For the same molecule, the Activity (Salmonella typhimurium) was “Non-toxic”, the chromatographic logD [12] was 1.53 and the “inhibition (INH)” value (Cytochrome P450 3A4 [13]) was “tde”. The Papp A→B at 1.5 h [14] was 14.7 ×10⁻⁶ cm/s, the IC50 (Rattus norvegicus) was 6 nM and the “inhibition (INH)” value (Cytochrome P450 3A4 [15]) was “tde”. The IC50 (Cytochrome P450 2D6) was > 50000 nM, the EC50 [16] was 6.31 nM and the IC50 (Cytochrome P450 2C19) was > 50000 nM. The CLH (Hepatocyte [17]) was < 0.85 mL/min/g and the CLH (Hepatocyte [18]) was 3.2 mL/min/g.
